Results as given in PMC5438482 (Journal of Alzheimer's Disease, 2017).

Assays:
[1] = comparison CNS drug; no reference given; cited from earlier work
MC65 cells [2] = test: Cellular ROS assay with CM-H2DCFDA in MC65 cells; type: cell-based; conditions: CM-H2DCFDA fluorescence, TC- condition, n = 7-8
Outline: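 MC65 cells kept in 1 μg/mL tetracycline were washed extensively and plated at 2.5×10^4 cells/well in serum-free, phenol-red-free Opti-MEM without tetracycline. For ROS, cells were PBS-washed, loaded with CM-H2DCFDA and incubated 40 min. Random fluorescence photomicrographs were taken per condition, and intensity was quantified by image analysis, blinded to investigator.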

MC65 cells [3] = conditions: cited from earlier work

SMILES	Log Doct [1]	ROS production of MC65 cells (MC65 cells [2])	MC65 cell death (MC65 cells [3])
CN(C)CCC(c1ccc(Cl)cc1)c1ccccn1 (stereo not drawn) [chlorpheniramine]	1.25		
Cc1c(C)c2c(c(C)c1O)CC[C@@](C)(CCC[C@H](C)CCC[C@H](C)CCCC(C)C)O2 [α-tocopherol]		reduced	blocked
